Laboratory results as given in ChEMBL document CHEMBL3351896, “Small Molecule that Reverses Dexamethasone Resistance in T-cell Acute Lymphoblastic Leukemia (T-ALL)” (ACS Med Chem Lett, 2014).
Calls of active or inactive are those of the source. The rule behind the calls is not given here.

Legend:
Type in all cases: functional, cell-based
CUTLL1 [1] = test: Effect on RPS14 gene expression in human CUTLL1 cells in absence of 1 uM dexamethasone at 30 uM after 24 hrs by microarray method
Outline: (§1)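 Human CUTLL1 T-ALL cells exposed for 24 h to vehicle (DMSO), dexamethasone alone (1 μM), test compound alone (30 μM), or dexamethasone 1 μM plus compound 30 μM, each in triplicate. Expression profiled by microarray. Glucocorticoid-regulated gene sets from ALL patients on glucocorticoid therapy scored by GSEA. Leading-edge genes compared between the combination and dexamethasone alone.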

CUTLL1 [2] = test: Effect on RAD51AP1 gene expression in human CUTLL1 cells in presence of 1 uM dexamethasone at 30 uM after 24 hrs by microarray method; outline: as §1
CUTLL1 [3] = test: Effect on USP1 gene expression in human CUTLL1 cells in presence of 1 uM dexamethasone at 30 uM after 24 hrs by microarray method; outline: as §1
CUTLL1 [4] = test: Effect on RUVBL1 gene expression in human CUTLL1 cells in absence of 1 uM dexamethasone at 30 uM after 24 hrs by microarray method; outline: as §1
CUTLL1 [5] = test: Increase in GR expression in human CUTLL1 cells at 25 to 50 uM in presence of 1 uM dexamethasone and 1 uM […] and glucocorticoid receptor antagonist RU486 after 24 hrs by RT-qPCR method
Outline: (§2)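 CUTLL1 cells exposed to compound (25 or 50 μM) alone, with 1 μM dexamethasone, or with dexamethasone plus 1 μM RU486, for 6 or 24 h. GR measured as protein by Western blot and as transcript by RT-qPCR.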

CUTLL1 [6] = test: Effect on TIPIN gene expression in human CUTLL1 cells in presence of 1 uM dexamethasone at 30 uM after 24 hrs by microarray method; outline: as §1
CUTLL1 [7] = test: Effect on TSC22D3 gene expression in human CUTLL1 cells in presence of 1 uM dexamethasone at 30 uM after 24 hrs by microarray method; outline: as §1
CUTLL1 [8] = test: Effect on LILRB3 gene expression in human CUTLL1 cells in presence of 1 uM dexamethasone at 30 uM after 24 hrs by microarray method
Outline: (§3)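 CUTLL1 T-ALL cells exposed 24 h to vehicle (DMSO), dexamethasone alone (1 μM), test agent alone (30 μM), or dexamethasone (1 μM) plus test agent (30 μM), in triplicate. Expression profiled by microarray. Leading-edge genes from GSEA were compared between the dexamethasone-plus-agent and dexamethasone-alone groups, using glucocorticoid-regulated gene sets from ALL patients on glucocorticoid therapy.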

CUTLL1 [9] = test: Increase in GR expression in human CUTLL1 cells at 25 to 50 uM in presence of 1 uM dexamethasone after 24 hrs by Western blotting method; outline: as §2
CUTLL1 [10] = test: Effect on FKBP5 gene expression in human CUTLL1 cells in presence of 1 uM dexamethasone at 30 uM after 24 hrs by microarray method; outline: as §3
CUTLL1 [11] = test: Effect on ALYREF gene expression in human CUTLL1 cells in absence of 1 uM dexamethasone at 30 uM after 24 hrs by microarray method; outline: as §3
CUTLL1 [12] = test: Increase in GR expression in human CUTLL1 cells at 25 to 50 uM in presence of 1 uM dexamethasone after 24 hrs by RT-qPCR method; outline: as §2
CUTLL1 [13] = test: Effect on GINS2 gene expression in human CUTLL1 cells in presence of 1 uM dexamethasone at 30 uM after 24 hrs by microarray method; outline: as §3
CUTLL1 [14] = test: Effect on CHAF1A gene expression in human CUTLL1 cells in absence of 1 uM dexamethasone at 30 uM after 24 hrs by microarray method; outline: as §3
CUTLL1 [15] = test: Effect on CDT1 gene expression in human CUTLL1 cells in absence of 1 uM dexamethasone at 30 uM after 24 hrs by microarray method; outline: as §3
CUTLL1 [16] = test: Effect on TIFA gene expression in human CUTLL1 cells in presence of 1 uM dexamethasone at 30 uM after 24 hrs by microarray method; outline: as §1
CUTLL1 [17] = test: Potentiation of dexamethasone-induced cytotoxicity against human CUTLL1 cells with high GR expression levels at 50 uM after 48 hrs by alamar blue assay
Outline: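 Human CUTLL1 T-ALL cells engineered to express high (overexpressed) or low (knockdown) glucocorticoid receptor levels. Exposed to compound alone or with 1 μM dexamethasone. Alamar blue growth inhibition read after 48 h.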

CUTLL1 [18] = test: Effect on CDC25A gene expression in human CUTLL1 cells in absence of 1 uM dexamethasone at 30 uM after 24 hrs by microarray method; outline: as §3
CUTLL1 [19] = test: Effect on BRCA1 gene expression in human CUTLL1 cells in presence of 1 uM dexamethasone at 30 uM after 24 hrs by microarray method; outline: as §3
CUTLL1 [20] = test: Effect on PFAS gene expression in human CUTLL1 cells in presence of 1 uM dexamethasone at 30 uM after 24 hrs by microarray method; outline: as §1
CUTLL1 [21] = test: Effect on TIFA gene expression in human CUTLL1 cells in absence of 1 uM dexamethasone at 30 uM after 24 hrs by microarray method; outline: as §1
CUTLL1 [22] = test: Effect on CDC25A gene expression in human CUTLL1 cells in presence of 1 uM dexamethasone at 30 uM after 24 hrs by microarray method; outline: as §3
CUTLL1 [23] = test: Effect on BTG1 gene expression in human CUTLL1 cells in presence of 1 uM dexamethasone at 30 uM after 24 hrs by microarray method; outline: as §3
CUTLL1 [24] = test: Increase in GR expression in human CUTLL1 cells at 50 uM after 6 hrs by RT-qPCR method; outline: as §2
CUTLL1 [25] = test: Effect on BRCA1 gene expression in human CUTLL1 cells in absence of 1 uM dexamethasone at 30 uM after 24 hrs by microarray method; outline: as §3
[26] = Growth inhibition of human CUTLL1 cells in presence of 1 uM dexamethasone after 48 hrs by alamar blue assay; details: CUTLL1, 48 h
Outline: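 CUTLL1 cells given compound alone or with dexamethasone 1 μM. Growth inhibition measured by alamar blue after 48 h.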

CUTLL1 [27] = test: Effect on CDC45 gene expression in human CUTLL1 cells in presence of 1 uM dexamethasone at 30 uM after 24 hrs by microarray method; outline: as §3
CUTLL1 [28] = test: Effect on DDIT4 gene expression in human CUTLL1 cells in absence of 1 uM dexamethasone at 30 uM after 24 hrs by microarray method; outline: as §3
CUTLL1 [29] = test: Effect on RAD51AP1 gene expression in human CUTLL1 cells in absence of 1 uM dexamethasone at 30 uM after 24 hrs by microarray method; outline: as §1
CUTLL1 [30] = test: Growth inhibition of human CUTLL1 cells at 50 uM in presence of erastin after 48 hrs by alamar blue assay
CUTLL1 [31] = test: Growth inhibition of human CUTLL1 cells at 50 uM in presence of taxol after 48 hrs by alamar blue assay
CUTLL1 [32] = test: Growth inhibition of human CUTLL1 cells at 50 uM in presence of camptothecin after 48 hrs by alamar blue assay
CUTLL1 [33] = test: Effect on TSC22D3 gene expression in human CUTLL1 cells in absence of 1 uM dexamethasone at 30 uM after 24 hrs by microarray method; outline: as §1

Compound: Nc1ncc(-c2ccncc2)c(C2CC2)n1
- Activity (CUTLL1 [1]): inactive
- Activity (CUTLL1 [2]): Active
- Activity (CUTLL1 [3]): Active
- Activity (CUTLL1 [4]): inactive
- Activity (CUTLL1 [5]): inactive
- Activity (CUTLL1 [6]): Active
- Activity (CUTLL1 [7]): Active
- Activity (CUTLL1 [8]): Active
- Activity (CUTLL1 [9]): Active
- Activity (CUTLL1 [10]): Active
- Activity (CUTLL1 [11]): inactive
- Activity (CUTLL1 [12]): Active
- Activity (CUTLL1 [13]): Active
- Activity (CUTLL1 [14]): inactive
- Activity (CUTLL1 [15]): inactive
- Activity (CUTLL1 [16]): Active
- Activity (CUTLL1 [17]): Active
- Activity (CUTLL1 [18]): inactive
- Activity (CUTLL1 [19]): Active
- Activity (CUTLL1 [20]): Active
- Activity (CUTLL1 [21]): inactive
- Activity (CUTLL1 [22]): Active
- Activity (CUTLL1 [23]): Active
- Activity (CUTLL1 [24]): inactive
- Activity (CUTLL1 [25]): inactive
- EC50 [26]: 28 µM
- Activity (CUTLL1 [27]): Active
- Activity (CUTLL1 [28]): inactive
- Activity (CUTLL1 [29]): inactive
- growth inhibition (GI) (CUTLL1 [30]): inactive
- growth inhibition (GI) (CUTLL1 [31]): inactive
- growth inhibition (GI) (CUTLL1 [32]): inactive
- Activity (CUTLL1 [33]): inactive
